# Screening data from PubChem.
# Hits are enriched below; roughly 3.7% of the tested compounds scored in any of these assays.
# hERG protect = hERG (human) protection from proarrhythmic block | activation (rescue from dofetilide block), less the hit threshold, % at 10 µM | Q12809 | CHO-hERG, FluxOR thallium flux, dofetilide IC70 present | actives 0.51% (n = 310,000) | AID 1511;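 active = activation above the mean of controls blocked by dofetilide plus 5 SD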;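 note: thallium influx through hERG after potassium depolarization seen as dye fluorescence rise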
# KCNQ1 pot = human KCNQ1 channel potentiation or activation | P51787 | CHO-K1 KCNQ1, thallium flux FluxOR fluorescence; active compounds read high | B-score at 10 µM | actives 0.35% (n = 310,000) | AID 2648;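 active = fluorescence ratio B-score, a plate-corrected score, at least three library SD, with initial intensity B-score within 5 SD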
#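 Test system: CHO-K1 cells stably expressing KCNQ1 / Medium: assay buffer / Also added: depolarizing K+/Tl+ stimulus, K2SO4 and Tl2SO4 each 12.5 mM in 5x stock / Incubation: 90 min dye loading and 20 min compound exposure, both at room temperature / Signal: thallium influx via FluxOR fluorescence, kinetic imaging / Evaluation: B score of baseline-normalized fluorescence ratio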
# KCNK9 inh = human KCNK9 channel inhibition; HEK293 KCNK9, FluxOR thallium flux fluorescence; active compounds read low; Q9NPC2; B-score at 10 µM; actives 1.2% (n = 310,000);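 active = ratio B-score over 3 SD below the library mean, with starting fluorescence within 5 SD of its mean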;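 note: negative B-score means less thallium flux so channel inhibition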
# KCNQ1 inh = blocks the human KCNQ1 potassium channel; CHO-K1 KCNQ1, FluxOR thallium flux fluorescence; active compounds read high; B-score at 10 µM; actives 1.3% (n = 310,000); AID 2642;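 active = compounds whose thallium flux B-score, printed positive for inhibition, exceeds three library SD while starting fluorescence stays within three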;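 note: channel opened by potassium depolarization with thallium stimulus after 20 min compound exposure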
# KCNK3 block = human KCNK3 channel inhibition, primary screen; O14649; CHO-KCNK3 thallium flux, FluxOR fluorescence; active compounds read low; B-score at 10 µM; actives 0.84% (n = 340,000);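 active = B-score under library mean minus 4 SD, starting fluorescence ratio at most library mean plus 5 SD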;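 note: more negative B-score means stronger inhibition of thallium flux through KCNK3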
# Target sequence (O14649 whole entry, looked up): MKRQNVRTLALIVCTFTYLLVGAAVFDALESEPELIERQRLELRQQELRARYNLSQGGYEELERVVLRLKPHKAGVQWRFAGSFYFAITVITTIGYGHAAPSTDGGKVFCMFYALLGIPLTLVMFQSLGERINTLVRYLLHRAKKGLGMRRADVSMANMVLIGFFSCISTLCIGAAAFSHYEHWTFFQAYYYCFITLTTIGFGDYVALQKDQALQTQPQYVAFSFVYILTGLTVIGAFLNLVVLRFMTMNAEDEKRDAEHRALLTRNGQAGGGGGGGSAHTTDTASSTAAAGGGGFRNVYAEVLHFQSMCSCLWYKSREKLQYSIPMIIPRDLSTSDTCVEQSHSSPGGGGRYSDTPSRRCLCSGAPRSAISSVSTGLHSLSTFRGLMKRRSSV
# Kir21 inh = Kir2.1 (mouse) channel inhibition. B-score at 10 µM. actives 0.85% (n = 310,000). HEK293-Kir2.1, FluxOR thallium flux fluorescence; active compounds read low. P35561;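 active = fluorescence ratio B-score at or below minus 3 SD of library scores, with starting-brightness B-score within 2 SD, cut at about -4.2 in these data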;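 note: channel flux triggered by added potassium and thallium sulfate stimulus; B-score of peak minus minimum fluorescence over baseline after thallium stimulus; more negative B-score means stronger Kir2.1 block with less thallium influx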
# Active calls of the source: *; i = inactive; . = not tested or not shown.
SMILES,hERG protect,KCNQ1 pot,KCNK9 inh,KCNQ1 inh,KCNK3 block,Kir21 inh
CCCN(CCC)c1nc2ccccc2nc1C(C#N)C(=O)OC(C)COC (stereo unspecified),-9.1,i,i,8*,.,-1.59
COc1ccc(NC(=O)c2ccccc2NC(=O)CN2CCCCCC2)cc1,.,.,.,.,i,.
CCc1cccc(C)c1NC(=O)C1CCN(c2nn3c(=O)cc(C)nc3s2)CC1,-8.8,i,i,i,i,0.09
COc1ccc(C(=O)NNC(=O)c2ccc(S(=O)(=O)N3CC(C)OC(C)C3)cc2)cc1 (stereo unspecified),-6.7,i,i,7*,i,1.25
N#Cc1ccc(OCC(=O)NNC(=S)NC2CCCCC2)cc1,.,.,.,.,i,.
COC(=O)c1ccc(NN=Nc2ccc(C)cc2)cc1,5.1*,i,i,i,i,1.49
CC[n+]1c(/C=C2\C=C(C)CC(C)C2)sc2ccccc21 (stereo unspecified),-22.8,i,i,6*,i,-0.1
O=C(N/N=C/C1=C(N2CCOCC2)C(=C\c2ccccc2)/CC1)Nc1ccccc1,-4.5,i,i,i,i,-0.32
COc1ccc(N(CC(=O)NCc2ccccc2)S(=O)(=O)c2c(C)n[nH]c2C)cc1,-10.1,i,i,i,i,0.03
O=C(CCNS(=O)(=O)c1ccc(OC(F)(F)F)cc1)NC1CC1,.,.,.,.,i,.
Cc1c(CCO)c(=O)[nH]n1S(=O)(=O)c1ccc([N+](=O)[O-])cc1,0.0,i,i,i,i,-0.03
Cc1ccc(C(C)C)c(OCCN(C)C)c1,6.6*,i,i,i,i,-0.23
COc1ccccc1OCC(=O)N(Cc1nc(-c2ccc(Cl)cc2)no1)C(C)C,-8.2,i,i,i,i,-0.5
COc1cc(CNCCO)cc(Br)c1OCc1ccccc1Cl,-16.8,i,i,i,i,-12.9*
N#C/C(=C\c1cccc(Br)c1)C(=O)N1CCCCC1,-13.2,i,i,i,i,-6.9*
CC(NC(=O)c1cccs1)C(S)c1ccccc1 (stereo unspecified),-6.5,i,-6.59*,i,i,-0.77
Cc1nnc(NC(=O)c2sc3ccccc3c2Cl)s1,-4.0,i,i,i,i,-1.67
COc1ccc(C2NCCc3sccc32)cc1 (stereo unspecified),-0.8,i,i,i,i,1.54
Oc1c(Br)cc(CNC2CCCCC2)cc1Br,.,.,.,.,i,.
CC(NCCC(c1ccccc1)c1ccccc1)c1ccccc1 (stereo unspecified),-16.4,i,i,i,i,-6.37*
CSc1ccc(CN2CCC(Oc3cccc(C(=O)N4CCCC4)c3)CC2)cc1,-8.3,i,i,i,i,-4.6*
O=C(NCc1ccccn1)c1ccc2nc(C3CCCCC3)oc2c1,-10.8,i,i,i,i,0.95
COCCn1c(C)cc(/C=N/NC(=O)c2cc3ccccc3cc2O)c1C,.,.,.,.,i,.
CCN(C(=O)COC(=O)c1ccc[nH]c1=O)c1cccc2ccccc12,.,.,.,.,i,.
O=C(N/N=C/c1ccccn1)c1ccc(Cl)c(Cl)c1,-10.2,i,i,i,i,1.05
SMILES,hERG protect,KCNQ1 pot,KCNK9 inh,KCNQ1 inh,KCNK3 block,Kir21 inh
Cc1cc(C)c(C(=O)COC(=O)c2cccc(S(=O)(=O)NCc3ccccc3)c2)cc1C,-7.0,i,i,i,i,-4.31*
COc1cccc(NC(=O)c2cncs2)c1,5.0*,14*,i,i,i,1.82
O=C(c1c(F)cccc1F)N(Cc1cccs1)C1CCCC1,-7.5,i,i,i,i,-1.15
Nc1ncnc2c1ncn2[C@@H]1O[C@H](CNCc2cccc(C#Cc3ccccc3)c2)[C@@H](O)[C@H]1O,.,.,.,.,i,.
Cc1cccc(-n2cc(-c3ccccc3)c3c(=O)[nH]cnc32)c1,-14.0,i,-7.16*,i,i,-0.66
Cc1nc(C(N)=O)nc2ccccc12,-5.4,i,i,i,i,1.02
CCCn1c(=O)c(C(=O)NCCCc2ccccc2)c(O)c2ccccc21,-6.0,i,i,7*,i,-0.32
COc1ccc(N2C(=O)C3CCCN3C2=O)cc1 (stereo unspecified),4.9*,i,i,i,i,0.78
CCOc1ccc(C(=O)C(CCC(CN(C)C)C(=O)c2ccc(OCC)cc2)CN(C)C)cc1 (stereo unspecified),-13.6,8*,i,i,i,-0.67
Cc1cc(NC(=O)CSc2nc(-c3ccccc3Cl)nc3c2c(=O)n(C)c(=O)n3C)no1,5.4*,i,i,i,i,-0.01
O=C(CCc1ccc(O)cc1)c1c(O)cc(O)cc1O,-33.4,i,i,i,i,0
O=C(NC(=S)Nc1nc(-c2ccc(Br)cc2)cs1)c1cccnc1,-9.3,i,i,i,i,0.05
Cc1ccc(/C=N/N2CCOCC2)s1,-8.5,i,i,i,i,0.66
CCCCC1CCC(C(=O)N(CCOC)c2c(N)n(CC(C)C)c(=O)[nH]c2=O)CC1 (stereo unspecified),.,.,.,.,i,.
COc1ccc(Br)cc1CNC(C)c1ccccc1 (stereo unspecified),-6.2,i,i,i,i,-4.42*
CCN1CCN(Cc2cc(=O)oc3cc4c(cc23)CCC4)CC1,-25.0,i,i,8*,i,-0.83
CCCCCCNc1nc(NCc2ccco2)nc(OCC)n1,-7.0,i,-6.89*,i,i,-0.16
CCCNC(=O)c1nnsc1S(=O)c1ccc(Cl)cc1 (stereo unspecified),-13.2,i,i,i,i,-6.12*
CCN(CC)c1ccc2cc(NC(=O)CCC(=O)O)c(=O)oc2c1,-26.0,i,i,14*,i,-15.2
COc1ccc(-c2noc(CCCCC(=O)N3CCN(c4cc(C)ccc4C)CC3)n2)cc1,.,.,.,.,-11.2*,.
CCCC(=O)N1CCN(c2ccc(NC(=O)c3cccs3)cc2)CC1,-9.2,i,i,i,i,2.27
Cc1ccc(-c2noc(N=O)c2NO)cc1,-16.9,i,-7.05*,i,i,-4.48
O=c1c2cc(Br)ccc2nc(-c2cccc(C(F)(F)F)c2)n1O,72.6*,99*,i,i,i,0.13
